Screens (PubChem BioAssay)
Sampled rows, rich in hits. Any-hit rate of the full collection: about 3.5%.
RGS4 inh: RGS4 inhibitors, primary screen, cell-based, HEK293 M3R inducible RGS4, calcium flux; Fluo-4 calcium flux; stronger effect = higher value; triggered by carbachol at its EC20; B-score at 10 µM; 310,000 tested, 0.45% active; AID 463165, 2010;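 active = B-score, a plate-corrected calcium signal, over three deviations above library mean, with baseline fluorescence within five deviations of library mean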;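 note: RGS4 expression induced by doxycycline in cells with stable M3 receptor; B-score is computed from the integrated fluorescence ratio over baseline after carbachol; higher B-score means a larger calcium signal and so more RGS4 inhibition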
MrgX1 allo act: positive allosteric modulators of MrgX1, primary screen, HEK293 cells, Fluo-4 calcium flux. B-score at 10 µM. FDSS; stronger effect = higher value. AID 588675, 2011. 310,000 tested, 0.63% active. Mas-related G-protein coupled receptor member X1 (Homo sapiens), Q96LB2;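 active = plate-corrected calcium response at least 3 library SD above typical, normal starting fluorescence, not activating the receptor alone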;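 note: compound read alongside a low EC10 to EC30 dose of BAM8-22 agonist; peak minus trough fluorescence over baseline measured at the second addition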
Target sequence (Q96LB2 whole entry, looked up): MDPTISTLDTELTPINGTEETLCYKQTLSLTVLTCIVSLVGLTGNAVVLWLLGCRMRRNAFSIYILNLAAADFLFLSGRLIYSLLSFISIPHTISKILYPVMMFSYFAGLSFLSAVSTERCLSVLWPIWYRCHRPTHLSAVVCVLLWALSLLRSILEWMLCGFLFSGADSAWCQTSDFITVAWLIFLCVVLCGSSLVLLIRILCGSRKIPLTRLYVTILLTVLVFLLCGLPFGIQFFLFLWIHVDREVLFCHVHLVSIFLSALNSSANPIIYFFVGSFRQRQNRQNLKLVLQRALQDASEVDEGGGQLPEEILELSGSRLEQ
MrgX1 ag: agonists of human MrgX1 receptor, primary screen, HEK293 cells, Fluo-4 calcium flux. Mas-related G-protein coupled receptor member X1 (Homo sapiens), Q96LB2. Fluo-4 calcium fluorescence, agonist mode; stronger effect = higher value. B-score at 10 µM. 310,000 tested, 0.44% active. AID 588627, 2011;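 active = calcium response B-score plate-corrected fluorescence ratio at least 3 library SD, with starting fluorescence B-score inside 5 SD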
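Test system: Stable human MrgX1 HEK293 cell line | Schedule: Overnight plating before 1 h dye loading | Read-out basis: Baseline-normalised fluorescence change ratio, B-scored | Detection: Kinetic calcium dye fluorescence, Fluo-4 NW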
MrgX1 antag: antagonists of human MrgX1 receptor, primary screen, HEK293 cells, Fluo-4 calcium flux; B-score at 10 µM; 310,000 tested, 1.3% active; AID 588676, 2011; BAM8-22 antagonism; stronger effect = lower value; Mas-related G-protein coupled receptor member X1 (Homo sapiens), Q96LB2;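 active = calcium-response B-score plate-corrected more than 3 library SD below zero, starting fluorescence within 5 deviations, no agonist response on first addition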;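 note: peak minus trough fluorescence over baseline after final BAM8-22 challenge near maximal dose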
RGS4 act: RGS4 potentiators or activators, primary screen, cell-based, HEK293 M3R inducible RGS4, calcium flux. carbachol calcium flux Fluo4; stronger effect = lower value. B-score at 10 µM. 310,000 tested, 0.92% active. AID 463111, 2010;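 active = B-score of the integrated calcium signal more than 4 SD below the library mean, with starting fluorescence not abnormally high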;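 note: negative B-score means reduced calcium response which marks RGS4 activation or potentiation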
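Material: Inducible-RGS4 HEK293 cells carrying M3 receptor; also added: carbachol at ECmax as muscarinic agonist stimulus; incubation: compound preincubation 20 min at room temperature before agonist; signal: Fluo4-AM (2 µM) calcium-flux fluorescence, kinetic read; measure: integrated calcium ratio converted to B score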
RGS4 act valid: reduced carbachol calcium response, RGS4-induced M3R cells, confirmation, RGS4 activator project, cell-based, HEK293 M3R/RGS4 inducible, calcium flux, duplicate | shares compounds with RGS4 act | carbachol calcium flux Fluo4 | inhibition, % at 10 µM | 1,100 tested, 89% active;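 active = inhibition above 3 SD of the buffer control wells, cut at about 41% in these data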;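 note: signal is the integrated peak-minus-minimum Fluo4 fluorescence over baseline ratio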
M3R Ca counter: activity in cells without induced RGS4 expression | inhibition, % at 10 µM | HEK293 M3R non-induced RGS4, Fluo4 calcium flux; after carbachol challenge at its EC90 | 1,100 tested, 82% active | AID 602283 | shares compounds with RGS4 act;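 active = inhibition exceeding 3 SD of buffer-only control wells, cut at about 26% in these data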;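 note: percent drop in integrated peak-minus-baseline over baseline Fluo4 ratio after carbachol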
A number is an active result.

Screening CC(C)(C)NC(=O)COC(=O)c1c2c(nc3ccccc13)CCC2 returned RGS4 inh inactive, MrgX1 allo act inactive, MrgX1 ag inactive, MrgX1 antag inactive, RGS4 act -9.55, RGS4 act valid 43.5 and M3R Ca counter inactive.
`CSc1nnc(C2CCN(CC(=O)Nc3ccccc3N3CCOCC3)CC2)n1C(C)C` gave RGS4 inh inactive, MrgX1 allo act inactive, MrgX1 ag inactive, MrgX1 antag inactive and RGS4 act inactive.
`O=C(Nc1ccc(Cl)c(S(=O)(=O)N2CCOCC2)c1)c1ccc(OCC2CCCO2)cc1` (stereo not given) gave RGS4 inh inactive, MrgX1 allo act inactive, MrgX1 ag inactive, MrgX1 antag -11.1, RGS4 act -10.8, RGS4 act valid 94.0 and M3R Ca counter 78.8.
`CCOC(=O)COc1nc(-c2ccccc2)cc(-c2ccco2)c1C#N` gave RGS4 inh inactive, MrgX1 allo act inactive, MrgX1 ag inactive, MrgX1 antag inactive, RGS4 act -7.7, RGS4 act valid 88 and M3R Ca counter 54.
`O=S(=O)(O)c1cccc2cccc(Nc3ccccc3)c12` gave RGS4 inh inactive, MrgX1 allo act inactive, MrgX1 ag inactive, MrgX1 antag inactive and RGS4 act inactive.
Cc1ccc(NC(=O)c2cc3cc(OC(F)(F)F)ccc3[nH]2)cc1 was read as RGS4 inh inactive, MrgX1 allo act inactive, MrgX1 ag inactive, MrgX1 antag inactive and RGS4 act inactive.
For CN1CCN(CCNC(=O)c2ccc3nc(-c4ccc(F)cc4)c(-c4ccc(F)cc4)nc3c2)CC1 the results were RGS4 inh inactive, MrgX1 allo act inactive, MrgX1 ag inactive, MrgX1 antag inactive, RGS4 act -9.7, RGS4 act valid 90 and M3R Ca counter 84.
`Fc1cccc(Cc2noc(CN3CCN(C4CCc5ccccc5C4)CC3)n2)c1` (stereo not given) gave RGS4 inh inactive, MrgX1 allo act inactive, MrgX1 ag inactive, MrgX1 antag inactive, RGS4 act -7.7, RGS4 act valid 92 and M3R Ca counter 89.
Screening CCc1ccc2oc(=O)cc(CN3CCOCC3)c2c1 returned RGS4 inh inactive, MrgX1 allo act inactive, MrgX1 ag inactive, MrgX1 antag inactive and RGS4 act inactive.
For C=CCn1c(SCC(=O)c2cccs2)nc2sc(C)c(C)c2c1=O the results were RGS4 inh inactive, MrgX1 allo act inactive, MrgX1 ag inactive, MrgX1 antag inactive, RGS4 act -9.43, RGS4 act valid 91.5 and M3R Ca counter 38.3.
For Cc1ccc(C(=O)NNC(=O)c2cccc(C)c2)cc1 the results were RGS4 inh inactive, MrgX1 allo act inactive, MrgX1 ag inactive, MrgX1 antag inactive and RGS4 act inactive.
Screening COc1ccc(-c2nn(-c3ccccc3)cc2C(=O)Nc2nccs2)cc1 returned RGS4 inh inactive, MrgX1 allo act inactive, MrgX1 ag inactive, MrgX1 antag inactive, RGS4 act -8.7, RGS4 act valid 68 and M3R Ca counter inactive.
For CCCC[n+]1c(-c2ccc(Cl)cc2Cl)csc1Nc1ccccc1 the results were RGS4 inh inactive, MrgX1 allo act inactive, MrgX1 ag inactive, MrgX1 antag inactive and RGS4 act inactive.
